ChEMBL document CHEMBL4411317 (Bioorg Med Chem, 2019)

What was measured:
[1] = Cytotoxicity against human LO2 cells assessed as cell viability at 100 uM after 48 hrs by MTT assay relative to control; format: cell-based, L02; settings: read-out: Activity
Method in brief: (§1)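 Hepatic LO2 cells grown in DMEM with 10% FBS and antibiotics at 37 °C, 5% CO2; log-phase cells seeded at 1 × 10^4 per well and exposed to compounds for 48 h. MTT (5 mg/mL stock in PBS) added 4 h before end; formazan dissolved in DMSO, absorbance read at 490 nm.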

Dipeptidyl peptidase 8 = Dipeptidyl peptidase 8 (Homo sapiens, UniProt Q6V1X1); assay: Inhibition of recombinant full-length human N-terminal GST-tagged DPP8 expressed in Sf9 insect cells using Gly-Pro-AMC as substrate measured at 60 secs interval for 20 mins by fluorescence assay
Chain of Dipeptidyl peptidase 8 (Q6V1X1 whole entry): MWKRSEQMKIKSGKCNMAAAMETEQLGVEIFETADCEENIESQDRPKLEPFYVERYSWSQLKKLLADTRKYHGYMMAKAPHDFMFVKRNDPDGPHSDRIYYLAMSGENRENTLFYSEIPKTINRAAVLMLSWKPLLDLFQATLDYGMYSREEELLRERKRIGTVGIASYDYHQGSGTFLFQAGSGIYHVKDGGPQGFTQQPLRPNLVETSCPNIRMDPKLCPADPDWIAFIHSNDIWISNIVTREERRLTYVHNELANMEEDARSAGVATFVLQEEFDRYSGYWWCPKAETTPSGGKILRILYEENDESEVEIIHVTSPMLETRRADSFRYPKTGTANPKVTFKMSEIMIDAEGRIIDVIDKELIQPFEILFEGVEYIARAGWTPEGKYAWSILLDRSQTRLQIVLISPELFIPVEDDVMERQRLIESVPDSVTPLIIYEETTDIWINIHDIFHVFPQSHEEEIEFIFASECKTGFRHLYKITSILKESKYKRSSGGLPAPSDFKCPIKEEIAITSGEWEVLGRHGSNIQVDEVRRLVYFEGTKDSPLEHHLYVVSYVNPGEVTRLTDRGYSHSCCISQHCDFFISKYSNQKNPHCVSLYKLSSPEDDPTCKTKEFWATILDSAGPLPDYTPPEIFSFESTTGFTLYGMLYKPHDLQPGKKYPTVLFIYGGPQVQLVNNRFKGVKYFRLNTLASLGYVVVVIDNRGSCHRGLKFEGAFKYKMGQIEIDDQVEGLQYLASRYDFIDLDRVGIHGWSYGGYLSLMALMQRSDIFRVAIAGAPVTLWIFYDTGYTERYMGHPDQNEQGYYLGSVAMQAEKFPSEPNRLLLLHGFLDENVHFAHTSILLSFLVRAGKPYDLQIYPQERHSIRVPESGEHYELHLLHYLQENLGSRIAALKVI

Dipeptidyl peptidase 9 = Dipeptidyl peptidase 9 (Homo sapiens, UniProt Q86TI2); assay: Inhibition of recombinant full-length human N-terminal GST-tagged DPP9 expressed in Sf9 insect cells using Gly-Pro-AMC as substrate measured at 60 secs interval for 20 mins by fluorescence assay
Chain of Dipeptidyl peptidase 9 (Q86TI2 whole entry): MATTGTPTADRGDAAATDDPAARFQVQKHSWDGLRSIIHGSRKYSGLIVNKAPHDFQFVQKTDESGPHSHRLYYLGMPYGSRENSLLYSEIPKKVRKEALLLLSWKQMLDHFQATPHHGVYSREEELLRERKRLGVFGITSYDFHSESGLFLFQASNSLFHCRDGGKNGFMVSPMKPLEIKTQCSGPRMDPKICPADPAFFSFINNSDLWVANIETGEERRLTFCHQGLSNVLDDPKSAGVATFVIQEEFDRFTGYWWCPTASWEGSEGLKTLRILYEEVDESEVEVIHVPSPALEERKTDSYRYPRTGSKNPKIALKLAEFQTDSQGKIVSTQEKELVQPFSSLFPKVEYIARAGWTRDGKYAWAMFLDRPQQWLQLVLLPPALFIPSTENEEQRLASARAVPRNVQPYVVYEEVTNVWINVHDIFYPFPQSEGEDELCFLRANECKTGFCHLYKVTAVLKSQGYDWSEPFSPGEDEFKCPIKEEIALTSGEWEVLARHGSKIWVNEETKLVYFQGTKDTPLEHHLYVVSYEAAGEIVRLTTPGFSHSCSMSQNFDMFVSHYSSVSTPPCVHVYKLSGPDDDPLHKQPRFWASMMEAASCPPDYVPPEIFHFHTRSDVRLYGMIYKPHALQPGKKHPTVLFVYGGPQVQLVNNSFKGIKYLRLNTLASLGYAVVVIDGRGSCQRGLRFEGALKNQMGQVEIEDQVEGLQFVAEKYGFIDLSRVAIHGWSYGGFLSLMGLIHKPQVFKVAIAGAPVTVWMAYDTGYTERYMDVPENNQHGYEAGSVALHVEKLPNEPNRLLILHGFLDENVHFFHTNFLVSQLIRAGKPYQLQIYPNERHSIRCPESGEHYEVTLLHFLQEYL

[2] = Cytotoxicity against human LO2 cells assessed as cell viability at 50 uM after 48 hrs by MTT assay relative to control; format: cell-based, L02; settings: read-out: Activity; method in brief: as §1
Mus musculus = assay: Hypoglycemic activity in po dosed Kunming mouse assessed as decrease in blood glucose AUC (0 to 120 mins) administered as single dose treated for 30 mins prior to glucose load by OGTT; format: functional, organism-based
Method in brief: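 Male Kunming mice (20±2 g) fasted overnight (12 h), randomized (n = 8), given a single oral dose suspended in water vehicle; oral glucose 3 g/kg 30 min later. Blood sampled at -30, 0, 15, 30, 60 and 120 min; glucose AUC0–120 min versus vehicle, mean ± SEM, one-way ANOVA with Dunnett's test.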

[3] = Retention time of the compound in rat plasma at 1 uM by LC/MS/MS method; format: ADME, cell-free
[4] = Retention time of the compound in water at 1 uM by LC/MS/MS method; format: physicochemical; settings: buffer
[5] = Drug metabolism in rat plasma assessed as (R)-2-((4-(3-Aminopiperidin-1-yl)-3-(but-2-yn-1-yl)-2,6-dioxo-3,6-dihydropyrimidin-1(2H)-yl)methyl)-6-fluorobenzoic acid hydrochloride formation at 1 uM after 30 mins by LC/MS/MS method; format: ADME, cell-free; settings: 0.5 h
Method in brief: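 Ester prodrug incubated with rat plasma at 37 °C for 0 and 30 min; ester and formed acid quantified by LC/MS/MS.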

[6] = Cytotoxicity against human LO2 cells assessed as cell viability at 20 uM after 48 hrs by MTT assay relative to control; format: cell-based, L02; settings: read-out: Activity; method in brief: as §1
[7] = Retention time of the compound in rat plasma by LC/MS/MS method; format: ADME, cell-free

Structure (SMILES)	IC50 (Dipeptidyl peptidase 8)	IC50 (Dipeptidyl peptidase 9)	viability at 48 h, 100 µM [1]	also measured
CC#CCn1c(N2CCC[C@@H](N)C2)cc(=O)n(Cc2ccc(Br)cc2C(=O)O)c1=O	> 100 µM	> 100 µM	–	–
CC#CCn1c(N2CCC[C@@H](N)C2)cc(=O)n(Cc2cccc(F)c2C(=O)OC)c1=O	> 100 µM	> 100 µM	70%	Activity (Mus musculus): Dose-dependent effect; viability at 48 h, 50 µM [2]: 90%; Retention_time [3]: 5.41 min; Retention_time [4]: 5.41 min; Drug metabolism [5]: Metabolite_Detected
COc1cccc2c1C(=O)c1c(O)c3c(c(O)c1C2=O)C[C@@](O)(C(=O)CO)C[C@@H]3O[C@H]1C[C@H](N)[C@H](O)[C@H](C)O1 [DOXORUBICIN]	–	–	–	viability at 48 h, 20 µM [6]: 11%
CC#CCn1c(N2CCC[C@@H](N)C2)cc(=O)n(Cc2ccc(F)cc2C(=O)O)c1=O	> 100 µM	> 100 µM	–	–
CC#CCn1c(N2CCC[C@@H](N)C2)cc(=O)n(Cc2cc(C#N)ccc2C(=O)O)c1=O	> 100 µM	> 100 µM	–	–
CC#CCn1c(N2CCC[C@@H](N)C2)cc(=O)n(Cc2cccc(F)c2C(=O)O)c1=O	–	–	70%	viability at 48 h, 50 µM [2]: 90%; Retention_time [4]: 2.03 min; Retention_time [7]: 2 min
CC#CCn1c(N2CCC[C@@H](N)C2)cc(=O)n(Cc2ccccc2C(=O)O)c1=O	> 100 µM	> 100 µM	–	–

Second part, led by results:

IC50 (Dipeptidyl peptidase 8)	IC50 (Dipeptidyl peptidase 9)	Structure (SMILES)	viability at 48 h, 100 µM [1]	also measured
> 100 µM	> 100 µM	CC#CCn1c(N2CCC[C@@H](N)C2)cc(=O)n(Cc2cc(Br)ccc2C(=O)OC)c1=O	14%	–
> 100 µM	> 100 µM	CC#CCn1c(N2CCC[C@@H](N)C2)cc(=O)n(Cc2ccc(Cl)cc2C(=O)O)c1=O	–	–
> 100 µM	> 100 µM	CC#CCn1c(N2CCC[C@@H](N)C2)cc(=O)n(Cc2cc(Br)ccc2C(=O)O)c1=O	70%	viability at 48 h, 50 µM [2]: 90%
> 100 µM	> 100 µM	CC#CCn1c(N2CCC[C@@H](N)C2)cc(=O)n(Cc2cc(OC)ccc2C(=O)O)c1=O	–	–
